# Measured values as given in BindingDB's records for doi:10.1016/j.bmc.2013.02.060 (National Institute On Drug Abuse and The National Institute …, 2013).
# Biological target: Delta-type opioid receptor (Homo sapiens, UniProt P41143)
# Assay: Displacement of [3H]DADLE from human recombinant delta opioid receptor expressed in CHO cell membranes after 2 hrs by liquid scintillation counting analysis
# How it was run: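 Human DOR stably expressed in CHO cells; washed membranes (~30 µg protein/tube) incubated with ~2 nM [3H]DADLE and 10 drug concentrations in 50 mM Tris-HCl pH 7.4 with protease inhibitors, 2 h at 25 °C. Levallorphan defined nonspecific binding.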
# Delta-type opioid receptor, sequence (P41143 whole entry): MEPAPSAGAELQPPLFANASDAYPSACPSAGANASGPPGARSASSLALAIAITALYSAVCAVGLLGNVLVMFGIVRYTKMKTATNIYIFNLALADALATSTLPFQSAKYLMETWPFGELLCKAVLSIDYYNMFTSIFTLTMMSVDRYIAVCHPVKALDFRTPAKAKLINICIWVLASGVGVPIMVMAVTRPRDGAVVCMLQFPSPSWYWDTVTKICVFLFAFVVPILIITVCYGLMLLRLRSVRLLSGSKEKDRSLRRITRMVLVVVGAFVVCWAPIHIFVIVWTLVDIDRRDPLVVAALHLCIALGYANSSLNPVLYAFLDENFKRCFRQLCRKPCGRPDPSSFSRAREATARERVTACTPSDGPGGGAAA
row,Compound,Ki [nM]
1,Oc1ccc2c(c1)[C@]1(CCc3ccccc3)CCN(CC3CC3)C[C@@H]1O2,24
2,Oc1ccc2c(c1)[C@]1(CCc3ccccc3)CCN(CCc3ccc(C(F)(F)F)cc3)C[C@@H]1O2,26
3,CN1CC[C@@]2(C)c3cc(O)ccc3O[C@H]2C1,> 10000
4,Oc1ccc2c(c1)[C@]1(CCc3ccccc3)CCN(CCc3ccccc3F)C[C@@H]1O2,26
5,Oc1ccc2c(c1)[C@]1(CCc3ccccc3)CCN(CCc3cccc(C(F)(F)F)c3)C[C@@H]1O2,63
6,CN1CC[C@@]2(CCc3ccc(F)cc3)c3cc(O)ccc3O[C@H]2C1,128
7,CN1CC[C@@]2(CCc3ccccc3F)c3cc(O)ccc3O[C@H]2C1,52
8,Oc1ccc2c(c1)[C@]1(CCc3ccccc3)CCN(CCc3ccccc3)C[C@@H]1O2,39
9,Oc1ccc2c(c1)[C@]1(CCc3ccccc3)CCN(CCc3ccccc3C(F)(F)F)C[C@@H]1O2,136
10,CN1CC[C@@]2(CCCCCc3ccccc3)c3cc(O)ccc3O[C@H]2C1,75
11,CCCC[C@@]12CCN(C)C[C@@H]1Oc1ccc(O)cc12,207
12,Oc1ccc2c(c1)[C@]1(CCc3ccccc3)CCN(CCCc3ccccc3)C[C@@H]1O2,111
13,Oc1ccc2c(c1)[C@]1(CCc3ccccc3)CCN(CCc3ccc(F)cc3)C[C@@H]1O2,34
